The source made the active and inactive calls.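 How the source made its calls, unless noted: active means viability at or below 30% in both replicate assays; inconclusive means viability at or below 30% in just one of the two assays; inactive means the rest.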
Assays:
[1] = reducers of endogenous Her2 protein level, primary screen, SKBR3 breast tumor cells, AlphaScreen, ATP viability (AID 461;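 active means Her2 level under about 52% in both replicate screens, with viability over 70% of control, limit read from the data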;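 on Her2 level: lower value means less Her2 protein in the cells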;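 on viability: percent of carrier control wells set as 100% viability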); conditions: 18-24 h, measured here: SKBR3 viability, ATP luminescence, at 10 µM
[2] = target: Receptor tyrosine-protein kinase erbB-2 (Homo sapiens) (UniProt P04626); experiment: as above; conditions: 18-24 h, at 10 µM, stronger effect = lower value
[3] = SK-BR-3 cell growth inhibitors, pilot screen, 24 h, human (AID 572;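 active means viability at or below 10% of carrier control in both of two separate runs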;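 further: compound exposure lasted between 18 and 24 h rather than exactly 24 h; 100% = carrier-treated control wells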); conditions: SK-BR-3 viability, CellTiter-Glo luminescence, at 10 µM, stronger effect = lower value
[4] = HUVEC growth inhibition – cell-based, human, primary screen (AID 575); conditions: HUVEC proliferation, CellTiter-Glo luminescence, 72 h; at 10 µM; stronger effect = lower value;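 further: 100% = median of untreated cell wells with 0.1% DMSO on each plate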
Outline: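 material = primary HUVEC, no more than 12 passages | input = 1250 cells per well | controls = vehicle and MePR control wells | measured by = CTG luminescence | times = 72 h compound incubation | format = collagen-coated 384-well format | read-out = % viability vs DMSO wells | doses = single 10 µM dose, 0.1% DMSO, from 5x medium stock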

[5] = growth inhibitors of H69AR lung tumor, primary screen, human, duplicate replicates (AID 580;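 active means viability at or under a set limit in both replicates, limit being median viability minus 3 SD, cut at about 48% in these data, passing the limit was not always enough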;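 further: 100% = mean luminescence of untreated wells and 0% = no signal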); conditions: H69AR lung tumor cells viability, ATP luminescence, 72 h; at 10 µM; stronger effect = lower value
[6] = reversal of MRP1-mediated doxorubicin resistance, pilot screen, H69AR cells, doxorubicin co-treatment (AID 601;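 active means viability loss from added drug above about 55%, and viability with drug at most 40%, in both replicates, limit read from the data, passing the limit was not always enough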); conditions: CellTiter-Glo, 72 h, at 10 µM; for differential viability (reversal): stronger effect = higher value
[7] = 384-well plate pilot, post-Golgi transport modulator project, inhibition of yeast transport mutant growth (AID 636; in the data active means inhibition above about 31%); conditions: absorbance 615 nm, about 18 h, stronger effect = higher value
[8] = growth suppression of yeast trafficking mutant, preliminary HTS, modulators of trafficking downstream of Golgi apparatus project, 1536-format plate, OD 615 nm (AID 637; in the data active means inhibition above about 30%); conditions: yeast transport mutant growth, absorbance 615 nm, 18 h; stronger effect = higher value
[9] = H69AR cells + 2 uM doxorubicin, measured here: viability with 2 uM doxorubicin, stronger effect = lower value
[10] = H69AR cells, compound alone cytotoxicity

Receptor tyrosine-protein kinase erbB-2 (Homo sapiens), sequence (P04626 whole entry, looked up): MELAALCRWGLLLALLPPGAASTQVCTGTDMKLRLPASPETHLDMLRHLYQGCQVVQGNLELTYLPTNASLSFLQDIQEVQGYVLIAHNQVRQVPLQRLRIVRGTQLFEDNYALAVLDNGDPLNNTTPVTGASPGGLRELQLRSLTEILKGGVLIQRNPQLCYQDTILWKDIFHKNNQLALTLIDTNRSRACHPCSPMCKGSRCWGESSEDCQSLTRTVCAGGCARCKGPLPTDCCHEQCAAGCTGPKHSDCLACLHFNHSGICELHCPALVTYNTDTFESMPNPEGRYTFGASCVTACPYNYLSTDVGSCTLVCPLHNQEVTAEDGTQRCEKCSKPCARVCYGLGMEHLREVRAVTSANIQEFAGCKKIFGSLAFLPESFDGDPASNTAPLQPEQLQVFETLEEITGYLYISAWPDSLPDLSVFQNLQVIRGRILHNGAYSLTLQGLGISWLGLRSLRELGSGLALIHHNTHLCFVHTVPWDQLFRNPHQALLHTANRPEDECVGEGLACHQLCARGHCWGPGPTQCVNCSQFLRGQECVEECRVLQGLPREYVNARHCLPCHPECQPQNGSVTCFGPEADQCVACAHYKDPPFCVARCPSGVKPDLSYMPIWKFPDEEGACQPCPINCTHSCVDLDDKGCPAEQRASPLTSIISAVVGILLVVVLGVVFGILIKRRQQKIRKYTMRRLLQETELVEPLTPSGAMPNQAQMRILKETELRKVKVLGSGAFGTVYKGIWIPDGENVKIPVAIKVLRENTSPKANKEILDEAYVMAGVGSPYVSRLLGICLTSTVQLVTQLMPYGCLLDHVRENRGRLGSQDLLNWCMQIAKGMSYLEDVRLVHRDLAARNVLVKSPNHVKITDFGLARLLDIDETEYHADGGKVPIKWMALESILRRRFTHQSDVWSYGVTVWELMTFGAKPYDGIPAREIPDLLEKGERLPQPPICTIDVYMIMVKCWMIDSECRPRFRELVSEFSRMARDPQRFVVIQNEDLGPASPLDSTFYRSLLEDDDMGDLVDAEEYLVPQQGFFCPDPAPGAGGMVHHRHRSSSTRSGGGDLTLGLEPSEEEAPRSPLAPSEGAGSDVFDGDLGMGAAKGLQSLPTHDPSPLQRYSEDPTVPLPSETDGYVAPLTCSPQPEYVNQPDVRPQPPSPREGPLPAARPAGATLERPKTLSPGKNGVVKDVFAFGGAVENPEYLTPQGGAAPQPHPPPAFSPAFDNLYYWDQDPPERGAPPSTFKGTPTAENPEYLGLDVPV

SMILES	viability [1]	Her2 level [2]	viability [3]	viability [4]	viability [5]	differential viability (reversal) ([6]; H69AR cells + 2 uM doxorubicin)	viability [6, 9]	viability [6, 10]	inhibition [7]	inhibition [8]
COc1ccc(-c2nnc(-c3cccs3)o2)cc1OC	75%	110% (inactive)	75% (inactive)	92.7% (inactive)	94.6% (inactive)	1.17% (inactive)	93.5%	94.6%	-3.78% (inactive)	-3.93% (inactive)
COC(=O)c1ccc(C)c(NS(=O)(=O)c2ccc3c(c2)OCCO3)c1	87.5%	74% (inactive)	87.5% (inactive)	49.2% (inactive)	35% (active)	-37% (inactive)	72%	35%	1.54% (inactive)	-3.67% (inactive)
CNC(=O)CC(C(=O)O)c1ccc(OCC(C)C)cc1 (stereo not given)	90.5%	102% (inactive)	90.5% (inactive)	84.4% (inactive)	93.9% (inactive)	4.75% (inactive)	89.2%	93.9%	-2.11% (inactive)	9.84% (inactive)
CCn1c(NCc2ccc(N(C)C)cc2)nc2ccccc21	84.5%	87.5% (inactive)	84.5% (inactive)	101% (inactive)	97.9% (inactive)	11.2% (inactive)	86.7%	97.9%	-2.03% (inactive)	-1.5% (inactive)
COCCNS(=O)(=O)c1cc(F)ccc1OC	90%	99.5% (inactive)	90% (inactive)	95.1% (inactive)	103% (inactive)	5.13% (inactive)	97.6%	103%	-4.32% (inactive)	-5.74% (inactive)
COc1ccc(-n2ncc3c(=O)n(CC(=O)OCc4ccccc4)cnc32)cc1	83%	104% (inactive)	83% (inactive)	99.1% (inactive)	97.8% (inactive)	12% (inactive)	85.8%	97.8%	0% (inactive)	0.5% (inactive)
O=c1c2c(nc3nc(COc4ccccc4)[nH]n13)CCC2	103%	103% (inactive)	103% (inactive)	99.5% (inactive)	101% (inactive)	10.9% (inactive)	90.2%	101%	-4.8% (inactive)	3.23% (inactive)
CSc1cccc(NC(=O)C2CCCN2S(=O)(=O)c2ccc3c(c2)CCC(=O)N3)c1 (stereo not given)	93%	93.5% (inactive)	93% (inactive)	94.7% (inactive)	89% (inactive)	0.435% (inactive)	88.6%	89%	-4.21% (inactive)	-8.73% (inactive)
COC(=O)[C@H](C)NC(=O)NCc1ccc(F)cc1	102%	95% (inactive)	102% (inactive)	102% (inactive)	95.3% (inactive)	-8.8% (inactive)	104%	95.3%	-2.21% (inactive)	-1.43% (inactive)
COc1ccccc1N1CCN(CCCNC(=O)Nc2ccccc2)CC1	129%	83.5% (inactive)	129% (inactive)	84.5% (inactive)	90.3% (inactive)	-1.53% (inactive)	91.8%	90.3%	-2.76% (inactive)	-0.48% (inactive)
Cc1ccccc1CNS(=O)(=O)c1ccc2c(c1)OCCO2	95.5%	104% (inactive)	95.5% (inactive)	83.6% (inactive)	109% (inactive)	17.3% (inactive)	92%	109%	-5.47% (inactive)	-6.77% (inactive)
CC(=O)c1nnn(-c2nc(N3CCCC3)nc(N(c3ccccc3)c3ccccc3)n2)c1C	87%	76% (inactive)	87% (inactive)	97.8% (inactive)	82.7% (inactive)	5.7% (inactive)	77%	82.7%	-2.89% (inactive)	-3.45% (inactive)
Cn1c(=O)c2c(nc(SCC(=O)NCc3ccco3)n2C)n(C)c1=O	116%	98.5% (inactive)	116% (inactive)	87.1% (inactive)	93.5% (inactive)	-0.15% (inactive)	93.6%	93.5%	-0.78% (inactive)	-4.76% (inactive)
CC(=O)N1CCN=C1SCc1c(F)cccc1Cl	102%	105% (inactive)	102% (inactive)	73.1% (inactive)	78.8% (inactive)	-5.06% (inactive)	83.8%	78.8%	3.85% (inactive)	-1% (inactive)
Cc1ccccc1-c1nc(CS(=O)(=O)CC(=O)NCc2ccc3c(c2)OCO3)c(C)o1	99%	89% (inactive)	99% (inactive)	87.3% (inactive)	87.8% (inactive)	2.28% (inactive)	85.5%	87.8%	-4.53% (inactive)	3.61% (inactive)
Cc1cccc(N2CCN(S(=O)(=O)c3ccc4c(c3)CCC(=O)N4)CC2C)c1 (stereo not given)	110%	95% (inactive)	110% (inactive)	84.7% (inactive)	73.6% (inactive)	-10.3% (inactive)	83.9%	73.6%	-5.13% (inactive)	-2.18% (inactive)
Cc1ncoc1C(=O)Nc1ccccc1C(N)=O	104%	101% (inactive)	104% (inactive)	106% (inactive)	102% (inactive)	16.3% (inactive)	85.5%	102%	-6.08% (inactive)	-1% (inactive)
CC1CCCCC1NC(=O)Cn1nnc(-c2ccc(Cl)cc2)n1 (stereo not given)	86%	92.5% (inactive)	86% (inactive)	72.7% (inactive)	91.9% (inactive)	14.6% (inactive)	77.3%	91.9%	-1.3% (inactive)	-5.4% (inactive)
CCOC(=O)C1=C(C)NC(C)=C(C(=O)OCC)C1c1cc(N)ccc1OC(F)F	78.5%	108% (inactive)	78.5% (inactive)	76.6% (inactive)	111% (inactive)	4.41% (inactive)	106%	111%	0.91% (inactive)	-7.21% (inactive)
COc1ccc(NC(=O)CCCN2C(=O)C3C4C=CC(C4)C3C2=O)c(OC)c1 (stereo not given)	110%	94% (inactive)	110% (inactive)	82% (inactive)	102% (inactive)	5.03% (inactive)	97.1%	102%	-5% (inactive)	-5.09% (inactive)
COc1cccc(Nc2cc(C)nc3ccccc23)c1	77%	83% (inactive)	77% (inactive)	85.4% (inactive)	74.4% (inactive)	-1.05% (inactive)	75.4%	74.4%	-4.4% (inactive)	1.11% (inactive)
C/C(=N\O)C(=O)NCCCNCCCN(C)C	104%	94.5% (inactive)	104% (inactive)	117% (inactive)	98.2% (inactive)	-3.41% (inactive)	102%	98.2%	-6.16% (inactive)	0.48% (inactive)
Cc1c(NC(=O)C2(c3ccccc3)CCOCC2)c(=O)n(-c2ccccc2)n1C	92.5%	92% (inactive)	92.5% (inactive)	113% (inactive)	93.6% (inactive)	-3.73% (inactive)	97.3%	93.6%	-3.07% (inactive)	-4.76% (inactive)
CCCOc1cc(C)c(S(=O)(=O)N2CCN(C)CC2)cc1C	89%	99% (inactive)	89% (inactive)	104% (inactive)	95.2% (inactive)	2.26% (inactive)	92.9%	95.2%	-1.58% (inactive)	5.41% (inactive)
Cn1c(=O)c2c(nc(SCC(=O)O)n2Cc2cccc(C(F)(F)F)c2)n(C)c1=O	97.5%	84% (inactive)	97.5% (inactive)	94.7% (inactive)	95.6% (inactive)	5.41% (inactive)	90.2%	95.6%	-4.67% (inactive)	0.81% (inactive)
CN1C(=O)CCC1(O)c1ccccc1 (stereo not given)	89%	98% (inactive)	89% (inactive)	116% (inactive)	92.3% (inactive)	0.975% (inactive)	91.3%	92.3%	0.91% (inactive)	-8.17% (inactive)
CN(C1CCCCC1)S(=O)(=O)c1ccc(NC(=O)c2ccco2)cc1	91.5%	91.5% (inactive)	91.5% (inactive)	80.4% (inactive)	99.3% (inactive)	4.14% (inactive)	95.1%	99.3%	-5.26% (inactive)	-0.67% (inactive)
COC(=O)CC1C(=O)NCCN1C(=O)NC1CCCCC1 (stereo not given)	94%	114% (inactive)	94% (inactive)	104% (inactive)	98.8% (inactive)	7.06% (inactive)	91.7%	98.8%	-9.59% (inactive)	-6.98% (inactive)
Cc1nnc(NCCc2ccccc2)n(N)c1=O	107%	104% (inactive)	107% (inactive)	120% (inactive)	94.1% (inactive)	-3.7% (inactive)	97.8%	94.1%	-0.4% (inactive)	-9.03% (inactive)

Reference: PubChem BioAssay
